Reference: PubChem BioAssay AID2645 (Broad Institute, 2010)
Activity calls are given as the source filed them.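 The calls were made as follows: active = cAMP rise above 50% of the positive control response, mean of two replicates; inactive = cAMP rise at or below 50% of control.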

Tested on: human washed platelets, cAMP competitive ELISA, 5 min
Experiment: platelet cAMP elevation by compounds, confirmation, counter-screen for platelet activation inhibitor project, cell-based, competitive ELISA, PGE1 reference (AID 2645)
Conditions: at 10 µM; stronger effect = higher value
Summary of the method: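 Test system: washed donor platelets; doses: 10 µM, single dose; timing: 5 min compound treatment; signal: competitive cAMP ELISA, platelet lysates, 0.5% Triton X-100, 0.1 M HCl; benchmarks: PGE1 1 µM high, DMSO 0.3% neutral; replicates: duplicates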

## CCC(CC)=N/N=C/c1c(O)n(CC)c2cc(C3=NNC(=O)CC3)ccc12
  cAMP induction, % of PGE1: 109%

## COc1cc2c(cc1OC)-c1cc(Nc3ccc(F)cc3)nc(=O)n1CC2
  cAMP induction, % of PGE1: 210%

## Cc1[nH]c(=O)c(C#N)c(C)c1CSc1ncccn1
  cAMP induction, % of PGE1: 55.4%

## COc1ccccc1-n1cc(-c2ccc(Cl)cc2)[nH]c1=O
  cAMP induction, % of PGE1: 32.2% (inactive)

## O=c1[nH]c2c(s1)C=Nc1ccccc1N2
  cAMP induction, % of PGE1: 163%

## Cc1ccc(-n2c(N)c(C#N)c(-c3ccccc3)c(C#N)c2=O)cc1
  cAMP induction, % of PGE1: -16.7% (inactive)

## COc1cc2c(cc1OC)-c1cc(N3CCCCCC3)nc(=O)n1CC2
  cAMP induction, % of PGE1: 83.7%

## COC(=O)CS(=O)(=O)c1ccc2c(c1)CC(=O)N2
  cAMP induction, % of PGE1: 57.2%

## COc1ccccc1C(=O)Nc1c[nH]c(=O)[nH]c1=O
  cAMP induction, % of PGE1: 97.7%

## COc1cc2c(cc1OC)-c1cc(N3CCc4ccccc43)nc(=O)n1CC2
  cAMP induction, % of PGE1: 74.8%

## COc1ccc(/C=N/N(C)c2cc(=O)n(C)c(=O)[nH]2)cc1OC
  cAMP induction, % of PGE1: 136%

## COc1cc2c(cc1OC)-c1cc(Nc3ccccc3C)nc(=O)n1CC2
  cAMP induction, % of PGE1: 638%

## C/C(=N/NC(=O)C1CCCC1)c1ccc(NC(=O)C(F)(F)F)cc1
  cAMP induction, % of PGE1: -25% (inactive)

## CCOc1cc(/C=N/NC(N)=O)cc(Br)c1OCC(=O)Nc1ccccc1C
  cAMP induction, % of PGE1: 155%

## COc1cc2c(cc1OC)/C(=C/C(=O)c1ccc(NC(C)=O)cc1)NCC2
  cAMP induction, % of PGE1: 67.8%

## O=C(Nc1cccc(NC(=O)c2ccccc2Cl)c1)c1ccco1
  cAMP induction, % of PGE1: -18.7% (inactive)
